In brackets after ≈: the same amount, converted by molar mass.
Legend:
Assay type in all cases: functional
[1] = tested on: Saccharomyces cerevisiae; assay: Antimicrobial activity against Saccharomyces cerevisiae Diproval 8167 after 48 hr by agar dilution method; settings: Diproval 8167, 48 h
How it was run: (§1)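 Yeast peptone dextrose agar plates, each holding a 2-fold serial dilution of sample (0.5 mL into 9.5 mL medium). Yeast streaked onto the plates and incubated at 28 °C, read at 36 and 48 h. MIC is the lowest concentration tested showing no growth.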

[2] = tested on: Aspergillus niger; assay: Antimicrobial activity against Aspergillus niger ATCC 1040 after 48 hr by agar dilution method; settings: ATCC 1040, 48 h
How it was run: (§2)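 Fungi tested by agar dilution in malt agar. Serial 2-fold sample dilutions (0.5 mL) were mixed with 9.5 mL medium and plated, then streaked with the organism. Incubation at 28 °C for 36 and 48 h. MIC is the lowest tested concentration without growth.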

[3] = tested on: Stutzerimonas stutzeri; assay: Antimicrobial activity against Pseudomonas stutzeri ATCC 962 after 48 hr by agar dilution method; settings: ATCC 962, 48 h
How it was run: (§3)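 Agar dilution on standard plate count agar: 0.5 mL of a 2-fold serial dilution of sample mixed into 9.5 mL medium, poured into Petri dishes, organism streaked on the surface. Incubated at 28 °C (36 and 48 h). MIC is the lowest tested concentration with no visible growth.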

[4] = tested on: Hanseniaspora uvarum; assay: Antimicrobial activity against Hanseniaspora uvarum AP23 after 48 hr by agar dilution method; settings: Distaam AP23, 48 h; how it was run: as §1
[5] = tested on: Bacillus licheniformis; assay: Antimicrobial activity against Bacillus licheniformis DSM 13=ATCC 14580 after 48 hr by agar dilution method; settings: DSM 13 = ATCC 14580, 48 h; how it was run: as §3
[6] = tested on: Aspergillus fumigatus; assay: Antimicrobial activity against Aspergillus fumigatus ATCC 1028 after 48 hr by agar dilution method; settings: ATCC 1028, 48 h; how it was run: as §2
[7] = tested on: Bacillus cereus; assay: Antimicrobial activity against Bacillus cereus DSM 345 after 48 hr by agar dilution method; settings: DSM 345, 48 h; how it was run: as §3
[8] = tested on: Hanseniaspora uvarum; assay: Antimicrobial activity against Hanseniaspora uvarum CBS 314 after 48 hr by agar dilution method; settings: CBS 314, 48 h; how it was run: as §1
[9] = tested on: Staphylococcus aureus; assay: Antimicrobial activity against Staphylococcus aureus subsp. aureus DSM 346 after 48 hr by agar dilution method; settings: DSM 346, 48 h; how it was run: as §3
[10] = tested on: Saccharomyces cerevisiae; assay: Antimicrobial activity against Saccharomyces cerevisiae Diproval 404 after 48 hr by agar dilution method; settings: Diproval 404, 48 h; how it was run: as §1
[11] = tested on: Saccharomycodes ludwigii; assay: Antimicrobial activity against Saccharomycodes ludwigii Diproval 120 after 48 hr by agar dilution method; settings: Diproval 120, 48 h; how it was run: as §1
[12] = tested on: Micrococcus luteus; assay: Antimicrobial activity against Micrococcus luteus DSM 348 after 48 hr by agar dilution method; settings: DSM 348, 48 h; how it was run: as §3
[13] = tested on: Bacillus subtilis; assay: Antimicrobial activity against Bacillus subtilis DSM 345 after 48 hr by agar dilution method; settings: DSM 345, 48 h; how it was run: as §3
[14] = tested on: Hanseniaspora guilliermondii; assay: Antimicrobial activity against Hanseniaspora guilliermondii CBS 465 after 48 hr by agar dilution method; settings: CBS 465, 48 h; how it was run: as §1
[15] = tested on: Hanseniaspora osmophila; assay: Antimicrobial activity against Hanseniaspora osmophila CBS 313 after 48 hr by agar dilution method; settings: CBS 313, 48 h; how it was run: as §1
[16] = tested on: Trichoderma viride; assay: Antimicrobial activity against Hypocrea rufa ATCC 28020 after 48 hr by agar dilution method; settings: ATCC 28020, 48 h; how it was run: as §2
[17] = tested on: Penicillium expansum; assay: Antimicrobial activity against Penicillium expansum ATCC 7861 after 48 hr by agar dilution method; settings: ATCC 7861, 48 h; how it was run: as §2
[18] = tested on: Enterococcus faecalis; assay: Antimicrobial activity against Enterococcus faecalis DSM 2570 after 48 hr by agar dilution method; settings: DSM 2570, 48 h; how it was run: as §3
[19] = tested on: Lacticaseibacillus rhamnosus; assay: Antimicrobial activity against Lactobacillus rhamnosus DSM 20021 after 48 hr by agar dilution method; settings: DSM 20021, 48 h; how it was run: as §3
[20] = tested on: Schizosaccharomyces pombe; assay: Antimicrobial activity against Schizosaccharomyces pombe Diproval 106 after 48 hr by agar dilution method; settings: Diproval 106, 48 h; how it was run: as §1
[21] = tested on: Rhizopus arrhizus; assay: Antimicrobial activity against Rhizopus oryzae ATCC 56536 after 48 hr by agar dilution method; settings: ATCC 56536, 48 h; how it was run: as §2
[22] = tested on: Setophoma terrestris; assay: Antimicrobial activity against Setophoma terrestris ATCC 11321 after 48 hr by agar dilution method; settings: ATCC 11321, 48 h; how it was run: as §2
[23] = tested on: Candida albicans; assay: Antimicrobial activity against Candida albicans CBS 562 after 48 hr by agar dilution method; settings: CBS 562, 48 h; how it was run: as §1
[24] = tested on: Saccharomyces cerevisiae; assay: Antimicrobial activity against Saccharomyces cerevisiae Diproval 2439 after 48 hr by agar dilution method; settings: Diproval 2439, 48 h; how it was run: as §1
[25] = tested on: Escherichia coli; assay: Antimicrobial activity against Escherichia coli ATCC 35346 after 48 hr by agar dilution method; settings: ATCC 35346, 48 h; how it was run: as §3
[26] = tested on: Lacticaseibacillus casei; assay: Antimicrobial activity against Lactobacillus casei DSM 20011 after 48 hr by agar dilution method; settings: DSM 20011, 48 h; how it was run: as §3
[27] = tested on: Limosilactobacillus fermentum; assay: Antimicrobial activity against Lactobacillus fermentum DSM 20052 after 48 hr by agar dilution method; settings: DSM 20052, 48 h; how it was run: as §3
[28] = tested on: Lactiplantibacillus plantarum; assay: Antimicrobial activity against Lactobacillus plantarum DSM 20174 after 48 hr by agar dilution method; settings: DSM 20174, 48 h; how it was run: as §3
[29] = tested on: Saccharomyces cerevisiae; assay: Antimicrobial activity against Saccharomyces cerevisiae Diproval 7070 after 48 hr by agar dilution method; settings: Diproval 7070, 48 h; how it was run: as §1
[30] = tested on: Escherichia coli; assay: Antimicrobial activity against Escherichia coli DSM 682 after 48 hr by agar dilution method; settings: DSM 682, 48 h; how it was run: as §3
[31] = tested on: Pseudomonas aeruginosa; assay: Antimicrobial activity against Pseudomonas aeruginosa DSM 1117 after 48 hr by agar dilution method; settings: DSM 1117, 48 h; how it was run: as §3
[32] = tested on: Saccharomyces cerevisiae; assay: Antimicrobial activity against Saccharomyces cerevisiae Diproval 6073 after 48 hr by agar dilution method; settings: Diproval 6073, 48 h; how it was run: as §1
[33] = tested on: Hanseniaspora vineae; assay: Antimicrobial activity against Hanseniaspora vineae CBS 2171 after 48 hr by agar dilution method; settings: CBS 2171, 48 h; how it was run: as §1
[34] = tested on: Aspergillus flavus; assay: Antimicrobial activity against Aspergillus flavus ATCC 11655 after 48 hr by agar dilution method; settings: ATCC 11655, 48 h; how it was run: as §2
[35] = tested on: Staphylococcus epidermidis; assay: Antimicrobial activity against Staphylococcus epidermidis DSM 1798 after 48 hr by agar dilution method; settings: DSM 1798, 48 h; how it was run: as §3
[36] = tested on: Saccharomyces cerevisiae; assay: Antimicrobial activity against Saccharomyces cerevisiae Diproval 9109 after 48 hr by agar dilution method; settings: Diproval 9109, 48 h; how it was run: as §1

Compound: COC1(CC[C@@H](C)CO[C@@H]2O[C@H](CO)[C@@H](O)[C@H](O)[C@H]2O)O[C@H]2C[C@H]3[C@@H]4CC[C@H]5C[C@@H](O[C@@H]6O[C@H](CO)[C@H](O[C@@H]7O[C@H](CO)[C@@H](O)[C@H](O[C@@H]8O[C@H](CO)[C@@H](O)[C@H](O)[C@H]8O)[C@H]7O[C@@H]7O[C@H](CO)[C@@H](O)[C@H](O[C@@H]8O[C@H](CO)[C@@H](O)[C@H](O)[C@H]8O)[C@H]7O)[C@H](O)[C@H]6O)[C@H](O)C[C@]5(C)[C@H]4CC[C@]3(C)[C@H]2[C@@H]1C (stereo partly specified) [O-METHYLCAPSICOSIDE A]
- MIC [1]: 50 µg/mL (≈ 34.8 µM)
- MIC [2]: > 1000 µg/mL
- MIC [3]: > 1000 µg/mL
- MIC [4]: 50 µg/mL (≈ 34.8 µM)
- MIC [5]: > 1000 µg/mL
- MIC [6]: > 1000 µg/mL
- MIC [7]: 1000 µg/mL (≈ 696 µM)
- MIC [8]: 25 µg/mL (≈ 17.4 µM)
- MIC [9]: > 1000 µg/mL
- MIC [10]: 50 µg/mL (≈ 34.8 µM)
- MIC [11]: 50 µg/mL (≈ 34.8 µM)
- MIC [12]: > 1000 µg/mL
- MIC [13]: > 1000 µg/mL
- MIC [14]: 25 µg/mL (≈ 17.4 µM)
- MIC [15]: 50 µg/mL (≈ 34.8 µM)
- MIC [16]: 250 µg/mL (≈ 174 µM)
- MIC [17]: 1000 µg/mL (≈ 696 µM)
- MIC [18]: > 1000 µg/mL
- MIC [19]: 1000 µg/mL (≈ 696 µM)
- MIC [20]: 50 µg/mL (≈ 34.8 µM)
- MIC [21]: 125 µg/mL (≈ 87 µM)
- MIC [22]: 125 µg/mL (≈ 87 µM)
- MIC [23]: 50 µg/mL (≈ 34.8 µM)
- MIC [24]: 50 µg/mL (≈ 34.8 µM)
- MIC [25]: 1000 µg/mL (≈ 696 µM)
- MIC [26]: 1000 µg/mL (≈ 696 µM)
- MIC [27]: 1000 µg/mL (≈ 696 µM)
- MIC [28]: 1000 µg/mL (≈ 696 µM)
- MIC [29]: 50 µg/mL (≈ 34.8 µM)
- MIC [30]: 1000 µg/mL (≈ 696 µM)
- MIC [31]: > 1000 µg/mL
- MIC [32]: 50 µg/mL (≈ 34.8 µM)
- MIC [33]: 25 µg/mL (≈ 17.4 µM)
- MIC [34]: > 1000 µg/mL
- MIC [35]: > 1000 µg/mL
- MIC [36]: 50 µg/mL (≈ 34.8 µM)
